Results reported in ChEMBL document CHEMBL1770123, “SPF32629A and SPF32629B: enantioselective synthesis, determination of absolute configuration, cytotoxicity and antibacterial evaluation” (Eur J Med Chem, 2011).
≈ marks a conversion by molar mass, not a printed value.

Key:
Staphylococcus aureus [1] = assay: Antimicrobial activity against methicillin-resistant Staphylococcus aureus strain 4 TB5G at 1000 ug/disc after 24 hrs by disc diffusion method; type: functional; settings: read-out: DIZ
How it was run: (§1)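 Disc diffusion on 2.4% Mueller-Hinton agar inoculated with the strain. Paper discs 6 mm across were loaded with test compound and placed on the agar. Plates were incubated at 37 °C for 24 h. Read-out was the diameter of the inhibition zone in mm.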

[2] = tested on: Staphylococcus epidermidis; assay: Antimicrobial activity against Staphylococcus epidermidis after 24 hrs by microdilution method; type: functional
How it was run: (§2)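 Growth was judged by turbidity, and the MIC was taken as the minimum concentration giving the lowest growth. Amikacin served as reference.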

Staphylococcus aureus [3] = assay: Antimicrobial activity against methicillin-resistant Staphylococcus aureus strain 1 TB3G after 24 hrs by microdilution method; type: functional
How it was run: (§3)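 Growth was judged by turbidity. The MIC was taken as the lowest concentration giving the lowest growth.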

Salmonella typhimurium [4] = assay: Antimicrobial activity against Salmonella Typhimurium at 500 ug/disc after 24 hrs by disc diffusion method; type: functional, Salmonella enterica subsp. enterica serovar Typhimurium; settings: Salmonella enterica, read-out: DIZ
Listeria monocytogenes [5] = assay: Antimicrobial activity against Listeria monocytogenes after 24 hrs by microdilution method; type: functional; how it was run: as §2
Staphylococcus aureus [6] = assay: Antimicrobial activity against methicillin-resistant Staphylococcus aureus strain 2 TB4G at 500 ug/disc after 24 hrs by disc diffusion method; type: functional; settings: read-out: DIZ; how it was run: as §1
Staphylococcus aureus [7] = assay: Antimicrobial activity against Staphylococcus aureus at 500 ug/disc after 24 hrs by disc diffusion method; type: functional; settings: read-out: DIZ; how it was run: as §1
Listeria monocytogenes [8] = assay: Antimicrobial activity against Listeria monocytogenes at 1000 ug/disc after 24 hrs by disc diffusion method; type: functional; settings: read-out: DIZ
A549 [9] = assay: Cytotoxicity against human A549 cells assessed as cell death at 2 ug after 48 hrs by MTT assay; type: functional
How it was run: (§4)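 A549 cells were grown in DMEM with 2 mmol L-glutamine, 10% FBS, penicillin (50 IU/mL) and streptomycin, at 37 °C and 5% CO2. 1×10^4 cells/well were plated and treated 24 h later with compound diluted in medium for 48 h. Controls were DMSO-matched and untreated wells. MTT 0.4 mg/mL in PBS was added for 4 h in the dark, then DMSO for 4 h. A540 was read and reported as % live cells relative to untreated.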

A549 [10] = assay: Cytotoxicity against human A549 cells assessed as cell death at 1 ug after 48 hrs by MTT assay; type: functional; how it was run: as §4
Staphylococcus aureus [11] = assay: Antimicrobial activity against methicillin-resistant Staphylococcus aureus strain 1 TB3G at 500 ug/disc after 24 hrs by disc diffusion method; type: functional; settings: read-out: DIZ; how it was run: as §1
Klebsiella pneumoniae [12] = assay: Antimicrobial activity against Klebsiella pneumoniae after 24 hrs by microdilution method; type: functional; how it was run: as §2
Bacillus subtilis [13] = assay: Antimicrobial activity against Bacillus subtilis at 1000 ug/disc after 24 hrs by disc diffusion method; type: functional; settings: read-out: DIZ
Salmonella typhimurium [14] = assay: Antimicrobial activity against Salmonella Typhimurium after 24 hrs by microdilution method; type: functional, Salmonella enterica subsp. enterica serovar Typhimurium; settings: Salmonella enterica; how it was run: as §2
Salmonella typhimurium [15] = assay: Antimicrobial activity against Salmonella Typhimurium at 1000 ug/disc after 24 hrs by disc diffusion method; type: functional, Salmonella enterica subsp. enterica serovar Typhimurium; settings: Salmonella enterica, read-out: DIZ
A549 [16] = assay: Cytotoxicity against human A549 cells after 48 hrs by MTT assay; type: functional, cell-based; settings: A549, 48 h
How it was run: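 A549 cells were kept in DMEM with 2 mM L-glutamine, 10% FBS, penicillin 50 IU/mL and streptomycin at 37 °C under 5% CO2. 1×10^4 cells per well were treated 24 h after seeding with compounds diluted in medium for 48 h. MTT (0.4 mg/mL in PBS) was added for 4 h in the dark, formazan was dissolved in DMSO for 4 h and absorbance read at 540 nm. Viability was expressed as % of untreated cells, and IC50 was derived.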

[17] = tested on: Staphylococcus epidermidis; assay: Antimicrobial activity against Staphylococcus epidermidis at 500 ug/disc after 24 hrs by disc diffusion method; type: functional; settings: read-out: DIZ
Staphylococcus aureus [18] = assay: Antimicrobial activity against methicillin-resistant Staphylococcus aureus strain 1 TB3G at 1000 ug/disc after 24 hrs by disc diffusion method; type: functional; settings: read-out: DIZ; how it was run: as §1
A549 [19] = assay: Cytotoxicity against human A549 cells assessed as cell death at 25 ug after 48 hrs by MTT assay; type: functional; how it was run: as §4
Staphylococcus aureus [20] = assay: Antimicrobial activity against Staphylococcus aureus after 24 hrs by microdilution method; type: functional; how it was run: as §2
Staphylococcus aureus [21] = assay: Antimicrobial activity against Staphylococcus aureus at 1000 ug/disc after 24 hrs by disc diffusion method; type: functional; settings: read-out: DIZ
Staphylococcus aureus [22] = assay: Antimicrobial activity against methicillin-resistant Staphylococcus aureus strain 4 TB5G at 500 ug/disc after 24 hrs by disc diffusion method; type: functional; settings: read-out: DIZ; how it was run: as §1
Klebsiella pneumoniae [23] = assay: Antimicrobial activity against Klebsiella pneumoniae at 500 ug/disc after 24 hrs by disc diffusion method; type: functional; settings: read-out: DIZ
A549 [24] = assay: Cytotoxicity against human A549 cells assessed as cell death at 5 ug after 48 hrs by MTT assay; type: functional; how it was run: as §4
Escherichia coli [25] = assay: Antimicrobial activity against Escherichia coli at 1000 ug/disc after 24 hrs by disc diffusion method; type: functional; settings: read-out: DIZ
[26] = tested on: Staphylococcus epidermidis; assay: Antimicrobial activity against Staphylococcus epidermidis at 1000 ug/disc after 24 hrs by disc diffusion method; type: functional; settings: read-out: DIZ
Escherichia coli [27] = assay: Antimicrobial activity against Escherichia coli after 24 hrs by microdilution method; type: functional; how it was run: as §2
Staphylococcus aureus [28] = assay: Antimicrobial activity against methicillin-resistant Staphylococcus aureus strain 2 TB4G at 1000 ug/disc after 24 hrs by disc diffusion method; type: functional; settings: read-out: DIZ; how it was run: as §1
Staphylococcus aureus [29] = assay: Antimicrobial activity against methicillin-resistant Staphylococcus aureus strain 2 TB4G after 24 hrs by microdilution method; type: functional; how it was run: as §3
Staphylococcus aureus [30] = assay: Antimicrobial activity against methicillin-resistant Staphylococcus aureus strain 4 TB5G after 24 hrs by microdilution method; type: functional; how it was run: as §3
Klebsiella pneumoniae [31] = assay: Antimicrobial activity against Klebsiella pneumoniae at 1000 ug/disc after 24 hrs by disc diffusion method; type: functional; settings: read-out: DIZ
Listeria monocytogenes [32] = assay: Antimicrobial activity against Listeria monocytogenes at 500 ug/disc after 24 hrs by disc diffusion method; type: functional; settings: read-out: DIZ
Bacillus subtilis [33] = assay: Antimicrobial activity against Bacillus subtilis after 24 hrs by microdilution method; type: functional; how it was run: as §2
Escherichia coli [34] = assay: Antimicrobial activity against Escherichia coli at 500 ug/disc after 24 hrs by disc diffusion method; type: functional; settings: read-out: DIZ
Bacillus subtilis [35] = assay: Antimicrobial activity against Bacillus subtilis at 500 ug/disc after 24 hrs by disc diffusion method; type: functional; settings: read-out: DIZ
A549 [36] = assay: Cytotoxicity against human A549 cells assessed as cell death at 10 ug after 48 hrs by MTT assay; type: functional; how it was run: as §4

`CC(C)CC(=O)O[C@H](c1ccccc1)c1cc(O)c(C(=O)O)c(=O)[nH]1` gave a zone of inhibition at 1000 µg/disc (Staphylococcus aureus [1]) of 11 mm, an MIC [2] of 25 µg/mL (≈ 72.4 µM) and an MIC (Staphylococcus aureus [3]) of over 100 µg/mL. For the same compound, the zone of inhibition at 500 µg/disc (Salmonella typhimurium [4]) was 9 mm, the MIC (Listeria monocytogenes [5]) was 100 µg/mL (≈ 290 µM) and the zone of inhibition at 500 µg/disc (Staphylococcus aureus [6]) was 6 mm. The zone of inhibition at 500 µg/disc (Staphylococcus aureus [7]) was 11 mm, the zone of inhibition at 1000 µg/disc (Listeria monocytogenes [8]) was 15 mm and the Activity (A549 [9]) was 30.76%. For the same compound, the Activity (A549 [10]) was 10.46%, the zone of inhibition at 500 µg/disc (Staphylococcus aureus [11]) was 7 mm and the MIC (Klebsiella pneumoniae [12]) was over 100 µg/mL. The zone of inhibition at 1000 µg/disc (Bacillus subtilis [13]) was 15 mm, the MIC (Salmonella typhimurium [14]) was over 100 µg/mL and the zone of inhibition at 1000 µg/disc (Salmonella typhimurium [15]) was 20 mm. For the same compound, the IC50 (A549 [16]) was 8 µM, the zone of inhibition at 500 µg/disc [17] was 12 mm and the zone of inhibition at 1000 µg/disc (Staphylococcus aureus [18]) was 13 mm. For the same compound, the Activity (A549 [19]) was 78.76%, the MIC (Staphylococcus aureus [20]) was over 100 µg/mL and the zone of inhibition at 1000 µg/disc (Staphylococcus aureus [21]) was 18 mm. The zone of inhibition at 500 µg/disc (Staphylococcus aureus [22]) was 5 mm, the zone of inhibition at 500 µg/disc (Klebsiella pneumoniae [23]) was 9 mm and the Activity (A549 [24]) was 44.92%. It also gave a zone of inhibition at 1000 µg/disc (Escherichia coli [25]) of 18 mm, a zone of inhibition at 1000 µg/disc [26] of 20 mm and an MIC (Escherichia coli [27]) of 50 µg/mL (≈ 145 µM). The zone of inhibition at 1000 µg/disc (Staphylococcus aureus [28]) was 10 mm, the MIC (Staphylococcus aureus [29]) was over 100 µg/mL and the MIC (Staphylococcus aureus [30]) was over 100 µg/mL. The zone of inhibition at 1000 µg/disc (Klebsiella pneumoniae [31]) was 20 mm, the zone of inhibition at 500 µg/disc (Listeria monocytogenes [32]) was 7 mm and the MIC (Bacillus subtilis [33]) was 100 µg/mL (≈ 290 µM). It also gave a zone of inhibition at 500 µg/disc (Escherichia coli [34]) of 10 mm, a zone of inhibition at 500 µg/disc (Bacillus subtilis [35]) of 8 mm and an Activity (A549 [36]) of 77.84%.
